Measurements pooled from the literature.
Compare with care: the assays were run in different laboratories.
Target: Phosphatidylinositol 4-phosphate 5-kinase type-1 gamma (PIP5K1C, Homo sapiens, UniProt O60331)

| SMILES | effect on | method | concentration | remaining binding [%] |
| --- | --- | --- | --- | --- |
| FC(F)(F)Oc1cccc(-c2cnc3ccc(-c4ccncc4)nn23)c1 | cell-free assay | competition with immobilised ligand | 5 µM | 47 |
| O=C(O)c1cc(-c2ccc(C3CCNCC3)cc2)c2ccc(-c3ccc(C(F)(F)F)cc3)cc2c1 | cell-free assay | competition with immobilised ligand | 1 µM | 100 |
| c1cncc(-c2cccc(Nc3nccc(NC4CCCCC4)n3)c2)c1 | binding | competition with immobilised ligand | 10 µM | 0 |
| COc1cccc(CNC(=O)c2nc3scc(COCc4ccc(C(=O)O)cc4)c3c(=O)[nH]2)c1 | cell-free assay | competition with immobilised ligand | 1 µM | 63.7 |
| N[C@H]1CCN(c2nccc(-c3cnn4ncccc34)n2)C1 | binding |  | 1 µM | 63 |
| COc1cnc(Nc2cccc(S(N)(=O)=O)c2)nc1N1CCN(c2ccccc2)CC1 | binding | competition with immobilised ligand | 1 µM | 100 |
| CC1CCCN1c1nccc(-c2cnn3ncccc23)n1 (stereo not drawn) | binding |  | 1 µM | 74 |
| CCOCCn1cc(C(=O)Nc2ccc(-n3nc(-c4cccnc4)cc3C(F)(F)F)cn2)ccc1=O | cell-free assay | competition with immobilised ligand | 1 µM | 100 |
| COc1ccnn2ncc(-c3ccnc(N(C)C)n3)c12 | binding |  | 1 µM | 97 |
| O=C(NCCCN1CCOCC1)c1ccc(Nc2ncc(Cl)c(-c3ccc(Cl)s3)n2)cc1 | binding | competition with immobilised ligand | 1 µM | 59 |
| O=C(N[C@H]1CCCCC/C=C\C2C[C@@]2(C(=O)O)NC(=O)[C@@H]2C[C@@H](Oc3ccncc3)CN2C1=O)OC1CCCC1 (stereo partly drawn) | binding | competition with immobilised ligand | 1 µM | 100 |
| CN(c1nccc(-c2cnn3ncccc23)n1)C1CC1 | binding |  | 1 µM | 100 |
| COc1ccc2c(c1)O[C@H](c1ccc(OC)c(OC)c1)C[C@@H]2NC(=O)C1(c2ccc3c(c2)OC(F)(F)O3)CC1 | cell-free assay | competition with immobilised ligand | 1 µM | 100 |
| O=C(c1ccc(Nc2nccc(-c3cc4ccccc4s3)n2)cc1)N1CCC(N2CCCC2)CC1 | binding | competition with immobilised ligand | 1 µM | 13 |
| F[C@@H]1CCN(c2nccc(-c3cnn4ncccc34)n2)C1 | binding |  | 1 µM | 100 |
| CCN1CCN(Cc2ccc(C(=O)Nc3ccc(C)c(Oc4ccc5c(c4)CC(=O)N5)c3)cc2C(F)(F)F)CC1 | binding | competition with immobilised ligand | 1 µM | 92 |
| C[C@@H]1CCN(c2nccc(-c3cnn4ncccc34)n2)C1 | binding |  | 1 µM | 99 |
| O=C(NCC1CCOCC1)c1n[nH]cc1NC(=O)c1c(F)cccc1F | binding | competition with immobilised ligand | 1 µM | 55 |
